High-throughput results (PubChem)
Most compounds without a hit are left out; they make up all but 0.73% or so of the library.
Keap1-Nrf2 PPI: Keap1-Nrf2 (human) interaction inhibition. Q14145. Keap1 Kelch-Nrf2 peptide fluorescence polarization, 1536-well. inhibition, % at 9.4 µM. hit rate 0.15% among 340,000; in the data active means inhibition above about 12%;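 further: human Keap1 Kelch domain with fluorescein labeled Nrf2 9mer peptide probe; 0% = neutral control wells and 100% = peptide positive control; higher means more block of Keap1 binding to Nrf2 peptide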
DDE Tn6 FP inh: DD(E)-Tn6 binding inhibition, primary FP screen; inhibition, % at 8.3 µM; hit rate 0.21% among 370,000; P02675; Fibrin DD(E) TRITC-Tn6 fluorescence polarization displacement;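 active means inhibition above a per-campaign cutoff: mean of compounds within control limits plus 3 SD, cut at about 15% in these data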;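 further: 0% = median of all compound wells on the plate and 100% = blocking peptide control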
Target sequence (P02675 whole entry, looked up): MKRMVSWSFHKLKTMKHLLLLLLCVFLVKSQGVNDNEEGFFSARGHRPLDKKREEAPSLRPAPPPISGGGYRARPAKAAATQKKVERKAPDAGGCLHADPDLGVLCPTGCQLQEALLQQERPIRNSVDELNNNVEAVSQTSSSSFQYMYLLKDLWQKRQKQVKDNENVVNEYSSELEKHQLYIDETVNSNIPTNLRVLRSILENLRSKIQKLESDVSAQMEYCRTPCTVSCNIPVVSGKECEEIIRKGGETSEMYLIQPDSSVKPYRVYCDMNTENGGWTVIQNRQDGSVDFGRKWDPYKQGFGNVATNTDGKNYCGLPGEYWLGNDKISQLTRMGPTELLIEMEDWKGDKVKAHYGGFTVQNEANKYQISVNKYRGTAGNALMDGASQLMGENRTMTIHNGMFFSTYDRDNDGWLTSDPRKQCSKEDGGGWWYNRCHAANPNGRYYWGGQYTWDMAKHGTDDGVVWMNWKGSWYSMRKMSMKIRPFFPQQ
C-LANA FP: KSHV C-LANA DNA binding inhibition. MBP-C-LANA/FAM-LBS DNA binding, fluorescence polarization. inhibition, % at 9 µM. hit rate 0.078% among 340,000;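 active means highest replicate inhibition at or above 60% at 9 µM, even if other replicates fall short; inactive means all replicates below 60% inhibition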;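 further: 0% = neutral control wells and 100% = 4 µM acridine orange control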
Tn7 DDE FP: DD(E)-Tn7 binding inhibition, primary FP screen | hit rate 0.13% among 370,000 | inhibition, % at 8.3 µM | FP displacement of FITC-Tn7 peptide from fibrin DD(E); 0% = median of compound wells per plate | P02675;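 active means inhibition above the mean of compounds falling within the control limits plus 3 SD of them, cut at about 14% in these data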;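 further: 0% = plate median of compound wells and 100% = 10 µM Aha-Tn7 peptide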
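Test system – human fibrin DD(E) · Times – 10 min preincubation, 3 h with tracer, room temperature · Detection – fluorescence polarization of the labelled Tn7 tracer · Measure – percent inhibition normalized to high-control wells · Benchmarks – high control wells with 10 µM unlabelled Aha-Tn7 peptide (full inhibition) · Repeats – singlicate testing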
cardiac RTF act: increases calcium sensitivity of human cardiac regulated thin filaments; P19429+P45379; IANBD-labeled TnC RTF fluorescence at EC20 calcium; 0% EC20 calcium, 100% full calcium; activation, % at 7.2 µM; hit rate 0.24% among 340,000; AID 493008;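 active means activation above the mean over all tested compounds plus 3 SD, cut at about 30% in these data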;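 further: rise in fluorescence read as greater calcium sensitivity of cardiac thin filaments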
RTF Ca sens inh: cardiac RTF calcium desensitization | P19429+P45379 | IANBD-labeled cardiac RTF, Ca2+ fluorescence | inhibition, % at 7.15 µM | hit rate 0.12% among 340,000 | AID 493244;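 active means inhibition above the mean inhibition of all tested compounds plus 3 SD, cut at about 17% in these data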;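 further: assay run at fixed EC70 calcium of 1.6 mM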
Keap1 Kelch bind: Keap1 (human) Kelch domain binding; AID 651823; shares compounds with Keap1-Nrf2 PPI; hit rate 8% among 400; max delta Tm, degrees C; Keap1 Kelch thermal shift, delta Tm; hits give high values; in the data active means max delta Tm above about 0.48 degrees C
Dye-only ctr: counter-screen for Keap1 thermal shift hits: dye-only artifacts | delta Tm, degrees C (no concentration beside the values) | shares compounds with Keap1-Nrf2 PPI | Sypro Orange dye-only thermal melt, no protein, delta Tm; top dose 26 µM | AID 651858 | 140 tested, under 10 active;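 active means at highest dose tested, delta Tm positive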
* marks the source's active call; other numbers are inactive results; x = not tested or not shown.

SMILES	Keap1-Nrf2 PPI	DDE Tn6 FP inh	C-LANA FP	Tn7 DDE FP	cardiac RTF act	RTF Ca sens inh	Keap1 Kelch bind	others
COc1cccc(/C=N/Nc2nc3ccccc3n3cnnc23)c1	-6.7	0.6	-1.5	-2.1	3.7	-6.7	x
COc1ccc(CC(=O)NCc2ccc3c(c2)cc(C)n3C)cc1OC	-0.3	0.2	0.7	6.1	4.5	-6.4	x
N#Cc1ccc(OC[C@@H](O)CN2CCC(C(O)(c3ccccc3)c3ccccc3)CC2)cc1F	x	4.3	x	-6.6	x	x	x
c1ccc(-c2cn3nc4c(nc3n2)CCCC4)cc1	21.5*	-6.6	41.5	0.7	31.4*	-26.7	-0.13	Dye-only ctr=-30.5
COc1ccc(CNc2nc3ccccc3n2C)c(OC)c1	0.8	-4.5	-0.3	-7.3	-0.8	-7.7	x
F[B-](F)(F)c1cncnc1	x	0.8	x	-1.3	x	x	x
CCOc1ccc(C(=O)COC(=O)c2nn(CC)c(=O)c3ccccc23)cc1	21.4*	-6.2	11.0	-3.1	-1.3	-0.8	-0.09
O=C(O)c1cc(N2C(=O)C=CC2=O)cc(N2C(=O)C=CC2=O)c1	33.2*	1.7	97.7*	-2.8	3.4	13.4	0.27	Dye-only ctr=-26.7
CCCCCCCCN1C(=O)[C@@H](CC(=O)NCc2ccc(OC)c(OC)c2)C[C@@]2(C(=O)OC)C1=C[C@H](COCc1ccccc1)O[C@@H]2C	x	-12.7	x	-7.2	x	x	x
COC(=O)[C@]12C[C@H](CC(=O)NCC3CCCCC3)C(=O)N(Cc3ccco3)C1=C[C@H](C(C)C)O[C@@H]2C1CC1	x	-5.2	x	4.3	x	x	x
CC1(C)CC(=O)C2=C(C1)OC(N)=C(C#N)C2c1cc2c(cc1[N+](=O)[O-])OCO2 (centres undefined)	15.3*	1.0	21.8	7.0	10.3	-13.6	-0.01	Dye-only ctr=-21.5
COC(=O)[C@]12C[C@H](CC(=O)N3CCSCC3)C(=O)N(CCC3=CCCCC3)C1=C[C@H](C1CCCC1)O[C@@H]2C	x	7.3	x	2.9	x	x	x
Cc1ccc(S(=O)(=O)Nc2cc(C(C(=O)OC(C)C)C(=O)C(F)(F)F)c(O)c3ccccc23)c(C)c1 (centres undefined)	50.9*	-1.3	-1.6	-10.5	-9.4	2.1	10.3*
COC(=O)C1=C(C)N(Cc2ccccc2C(F)(F)F)C(=NCc2ccccc2C(F)(F)F)NC1c1ccc(C(F)(F)F)cc1 (centres undefined)	x	4.8	x	4.3	x	x	x
O=C(CSC1=NNC(c2ccccn2)S1)Nc1cccc(Cl)c1 (centres undefined)	18.9*	3.3	11.7	-2.7	x	x	-0.17
Cn1nc(C(=O)NNC(=O)Cc2ccc(S(=O)(=O)N3CCOCC3)s2)c2ccccc2c1=O	32.2*	6.2	20.1	-4.2	3.0	-13.8	-0.18	Dye-only ctr=-27.7
CCOC(=O)[C@@]12CCC3=C1N(CCC3)C(=O)[C@H](CC(=O)NCc1ccc(OC)c(OC)c1)C2	x	-12.1	x	10.4	x	x	x
CCOC(=O)C(C)(C)N(Cc1ccccc1C)S(=O)(=O)c1ccc(Cl)c([N+](=O)[O-])c1	27.3*	-2.9	0.1	1.1	-7.2	5.2	-0.13	Dye-only ctr=-26.8
CN(C)CCNc1ccc2ncn3c4ccc(O)cc4c(=O)c1c23	37.6*	-4.0	113.6*	8.3	170.1*	-185.3	-0.13
Cc1ccc(NC(=S)NCc2ccc(F)cc2)c(C)c1	22.5*	0.4	27.6	6.2	-0.4	-12.4	-0.16	Dye-only ctr=-24.3
C#CCOCCOCCOCCNc1nc(N2CCOCC2)nc(N2CCN(C(=O)[C@H](CCC(=O)O)n3cc(C(N)CC(C)C)nn3)CC2)n1 (some centres undefined)	x	1.4	x	7.6	x	x	x
S=C1SCN(Cc2ccccc2)CN1Cc1ccccc1	-1.6	1.4	-0.4	-2.6	0.8	-2.0	x
Cc1ccc(S(=O)(=O)N2CCCCC2)cc1NC(=O)c1ccccc1Cl	31.3*	-0.8	23.2	-5.4	6.6	-23.0	-0.18
Cc1ccc(C)c(N2CCN(C(=O)c3cc4ccccn4n3)CC2)c1	16.3*	x	44.3	x	102.8*	-197.2	0.38	Dye-only ctr=-28.2
CCc1ccc(OCC(=O)c2c(O)c3ccccc3oc2=O)cc1	1.4	-10.2	-0.1	-4.0	2.8	0.3	x
SMILES	Keap1-Nrf2 PPI	DDE Tn6 FP inh	C-LANA FP	Tn7 DDE FP	cardiac RTF act	RTF Ca sens inh	Keap1 Kelch bind	others
COc1ccc(CCN(Cc2ccccn2)C(=S)Nc2ccc(C)cc2)cc1OC	3.0	-0.1	-0.6	0.4	1.3	-6.5	x
CCN(CC)CCN1C(=O)c2cccc3cc(N)cc(c23)C1=O	13.5*	3.8	59.7	1.5	23.8	-48.7	-0.08
CCOC(=O)C1=C(C)NC(C)=C(C(=O)OCC)C1c1ccc([N+](=O)[O-])s1	38.6*	-6.2	19.7	-1.0	x	x	-0.11
COC(=O)[C@]12C[C@H](CC(=O)NCc3cccs3)C(=O)N(Cc3cccc4ccccc34)C1=C[C@H](C1CCCC1)O[C@@H]2C	x	-4.2	x	-3.8	x	x	x
COC(=O)[C@]12C[C@H](CC(=O)NCC3CCCCC3)C(=O)N(Cc3ccc(Cl)cc3Cl)C1=C[C@H](COCc1ccccc1)O[C@@H]2C	x	-1.1	x	3.2	x	x	x
Cc1sc2ccccc2[n+]1CC(=O)c1ccccc1	22.1*	x	10.7	x	4.8	-9.1	-0.12
Cc1ccc(C(=O)NNC(=O)c2n[nH]c(=O)c3ccccc23)cc1C	32.6*	3.8	14.6	-0.9	9.7	-23.2	-0.04
COc1ccc(NS(=O)(=O)c2ccc(F)c(Cl)c2)cn1	21.3*	5.1	31.7	6.3	8.3	-13.6	-0.07
COC(=O)c1ccc(CN2C(=O)c3ccccc3C2=O)cc1	1.6	7.4	-1.2	2.2	-0.9	-2.6	x
CC1CCCN(S(=O)(=O)c2ccc(C(=O)NC(C)c3ccccc3)cc2)C1 (centres undefined)	-5.4	3.0	-0.9	-1.0	-5.6	-9.9	x
Cc1c(N)cc(N)cc1C(=O)O	14.9*	-0.5	23.5	6.2	1.0	-35.9	-0.15
CCC1OC2(C)OC(=N)C1(C#N)C(C#N)(C#N)C2c1ccccc1 (centres undefined)	31.1*	1.4	63.5*	1.5	14.7	-17.1	-0.08	Dye-only ctr=-22
CC(C)C[C@H]1COc2ccc(Cl)cc2S(=O)(=O)N1Cc1cn(Cc2ccc(C(F)(F)F)cc2)nn1	x	6.0	x	-4.0	x	x	x
Cc1ccc(S(=O)(=O)NCc2ccncc2)cc1	-1.8	1.4	0.3	-2.5	6.6	2.4	x
Cc1csc(-c2ccc3cc(Cl)cc(Cl)c3n2)n1	x	1.8	x	-8.7	x	x	x
O=C(C1CCN(Cc2nc(-c3ccc(Cl)cc3)no2)CC1)N1CCOCC1	2.9	-11.3	0.8	3.0	1.7	0.9	x
S=C1SCN(CC2CC2)CN1CC1CC1	33.1*	5.3	33.4	6.7	3.7	4.2	-0.15
COc1ccc(C2N3CC4(C)CN2CC(C)(C3)C4O)cc1 (centres undefined)	20.2*	-2.6	1.5	-0.1	4.2	4.0	-0.16
